For 54 sequences, folding enthalpy and Tm results are on record in the array DNA melting data of Ke et al. (doi:10.1101/2024.01.08.574731).

The nature of data set [1]: folding enthalpy; higher = less favourable; fluorescence melt of hairpins on a sequencing array, two-state fit. The settings on record: sodium 0.088 M. The procedure, abridged:
(§1)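 Melting temperature and folding enthalpy were derived from bootstrapped two-state fits. The fitted temperatures were raised by 9.35 °C to agree with UV melts, and four replicates were combined by inverse variance. The underlying data were Cy3 fluorescence images of library hairpins, with annealed Cy3 and quencher oligos, on a sequenced MiSeq flow cell in 50 mM Na-HEPES pH 8.0, 25 mM NaCl, taken in 2.5 °C steps up to 60 °C, normalised to pre-quench Cy3 and to control constructs.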

A short description of data set [2]: melting temperature; fluorescence melt of hairpins on a sequencing array, two-state fit, raised by 9.35 °C to match UV melts. Particulars: sodium 0.088 M. The essentials: as §1

In the case of GGCTACGAAAGTAACGCC ((((((....)))..))), the folding enthalpy in data set [1] is -95.6 kJ/mol. For the same sequence, the Tm in data set [2] was 46.1 °C.

For the sequence GGCTACGAAAGTACAGCC ((((((....)))..))), in data set [1], the folding enthalpy is -112 kJ/mol. Further, the Tm in data set [2] was determined as 48 °C.

On to GGCTACGAAAGTATGGCC ((((((....)))..))), for which the folding enthalpy in data set [1] is -108 kJ/mol. Further, in data set [2], the Tm worked out at 47.3 °C.

GGCTACGGAAACGTGGTC (.(.(((....))).).): in data set [1], the folding enthalpy is -116 kJ/mol. For the same sequence, in data set [2], the Tm came to 42 °C.

Regarding GGCTATCGAAAGATTGCC (((.(((....))).))), the folding enthalpy in data set [1] was -173 kJ/mol. The Tm in data set [2] turned out to be 55.7 °C.

Consider GGCTATGGAAACACAGCC ((((.((....)).)))), for which the folding enthalpy in data set [1] was -125 kJ/mol. For the same sequence, the Tm in data set [2] was 43.2 °C.

Regarding GGCTCAACGAAAGTTGCC (((..(((....)))))), the folding enthalpy in data set [1] is -57.5 kJ/mol. Further, in data set [2], the Tm was 38.2 °C.

For the sequence GGCTCAGAAATGAGCC ((((((....)))))), the folding enthalpy in data set [1] was -163 kJ/mol. Moreover, the Tm in data set [2] turned out to be 67 °C.

For the sequence GGCTCCCGAAAGGGTGCC (((.(((....))).))), in data set [1], the folding enthalpy was -167 kJ/mol. Besides, the Tm in data set [2] was determined as 67.6 °C.

Regarding GGCTCCGAAAGGAAAGCC ((((((....)))..))), in data set [1], the folding enthalpy is -126 kJ/mol. Further, in data set [2], the Tm amounted to 54.3 °C.

Take GGCTCCGAAAGGAATGCC ((((((....)))..))): the folding enthalpy in data set [1] is -113 kJ/mol. In addition, in data set [2], the Tm is 51.3 °C.

For GGCTCCGAAAGGACGGCC ((((((....)))..))), the folding enthalpy in data set [1] is -87.1 kJ/mol. Besides, the Tm in data set [2] amounted to 51.2 °C.

As to GGCTCCGAAAGGAGCGCC ((((((....)))..))), the folding enthalpy in data set [1] is -27.3 kJ/mol. For the same sequence, the Tm in data set [2] was 68.6 °C.

For the sequence GGCTCCGAAAGGAGGGCC ((((((....)))..))), in data set [1], the folding enthalpy was -66.2 kJ/mol. The Tm in data set [2] came to 52.5 °C.

Take GGCTCCGGAAACGGAGTC (.(((((....))))).): in data set [1], the folding enthalpy is -126 kJ/mol. Further, the Tm in data set [2] came out at 60.8 °C.

In the case of GGCTCCGGAAACGGGGTC (.(.(((....))).).), in data set [1], the folding enthalpy is -105 kJ/mol. In data set [2], the Tm worked out at 49 °C.

Regarding GGCTCCTCGAAAGAGGCC (((..(((....)))))), the folding enthalpy in data set [1] was -58.5 kJ/mol. For the same sequence, in data set [2], the Tm came out at 39.5 °C.

As to GGCTCGCGAAAGCGGCC (((.(((....)))))), the folding enthalpy in data set [1] is -80.5 kJ/mol. The Tm in data set [2] came to 66.5 °C.

In the case of GGCTCGGGAAACTGGGCC (((.(.(....).).))), the folding enthalpy in data set [1] is -154 kJ/mol. In addition, the Tm in data set [2] worked out at 48.9 °C.

Consider GGCTCTCGAAAGAGCGCC (((.(((....))).))), for which the folding enthalpy in data set [1] is -145 kJ/mol. Moreover, the Tm in data set [2] was 56.4 °C.

Regarding GGCTGAACGAAAGTTGCC (((..(((....)))))), the folding enthalpy in data set [1] is -103 kJ/mol. Further, the Tm in data set [2] is 46.9 °C.

On to GGCTGAGGAAACCCAGCC (((((.(....).))))), for which, in data set [1], the folding enthalpy was -175 kJ/mol. Further, in data set [2], the Tm was 55 °C.

Regarding GGCTGAGGAAACTCAACC ((.((((....)))).)), the folding enthalpy in data set [1] is -136 kJ/mol. Besides, the Tm in data set [2] is 41.2 °C.

Take GGCTGCGAAAGCACGCC ((((((....))).))): in data set [1], the folding enthalpy was -124 kJ/mol. For the same sequence, the Tm in data set [2] turned out to be 65.2 °C.

Regarding GGCTGCGAAAGCATGCC ((((((....))).))), the folding enthalpy in data set [1] was -90.3 kJ/mol. Also, in data set [2], the Tm came out at 66.7 °C.

For GGCTGCGAAAGCATTGCC ((((((....)))..))), the folding enthalpy in data set [1] was -81.7 kJ/mol. In data set [2], the Tm is 52.8 °C.

With GGCTGCGGAAACGTAGCC ((((.((....)).)))), the folding enthalpy in data set [1] is -210 kJ/mol. Moreover, the Tm in data set [2] came to 61 °C.

On to GGCTGGCGAAAGCCCGCC (((.(((....))).))), for which the folding enthalpy in data set [1] is -94.7 kJ/mol. The Tm in data set [2] came to 63 °C.

Turning to GGCTGGGGAAACCCAGTC (.(((((....))))).), the folding enthalpy in data set [1] is -174 kJ/mol. The Tm in data set [2] stood at 55.8 °C.

Consider GGCTGGGGAAACTCAGCC (((((.(....).))))), for which, in data set [1], the folding enthalpy is -162 kJ/mol. Also, in data set [2], the Tm came out at 57 °C.

For GGCTGTGGAAACACAGTC (.(((((....))))).), the folding enthalpy in data set [1] was -118 kJ/mol. For the same sequence, the Tm in data set [2] came out at 54.2 °C.

Regarding GGCTTACGAAAGTAGCC (((.(((....)))))), the folding enthalpy in data set [1] is -143 kJ/mol. Besides, the Tm in data set [2] was 55.5 °C.

Regarding GGCTTACGAAAGTATGCC (((.(((....))).))), the folding enthalpy in data set [1] was -189 kJ/mol. The Tm in data set [2] was 56.8 °C.

Regarding GGCTTCGAAAGAAACGCC ((((((....)))..))), in data set [1], the folding enthalpy is -109 kJ/mol. Also, the Tm in data set [2] was 43.8 °C.

On to GGCTTCGAAAGAACGCC ((((((....))).))), for which the folding enthalpy in data set [1] is -94.9 kJ/mol. In data set [2], the Tm is 50.9 °C.

Take GGCTTCGAAAGAAGGCC ((((((....))).))): the folding enthalpy in data set [1] is -112 kJ/mol. In data set [2], the Tm was 57.9 °C.

Turning to GGCTTCGGAAACAAAGCC (((((.(....).))))), the folding enthalpy in data set [1] is -118 kJ/mol. In data set [2], the Tm was found to be 44.2 °C.

Turning to GGCTTCGGAAACGAGGCC (((.(((....))).))), in data set [1], the folding enthalpy was -195 kJ/mol. Besides, the Tm in data set [2] is 58.8 °C.

In the case of GGCTTGGGAAACCGAGTC (.((.((....)).)).), the folding enthalpy in data set [1] is -115 kJ/mol. In data set [2], the Tm was 41.5 °C.

As to GGCTTGGGAAACTAGGCC (((.(.(....).).))), the folding enthalpy in data set [1] is -119 kJ/mol. Besides, in data set [2], the Tm was 39.4 °C.

With GGCTTTACGAAAGTAGCC (((..(((....)))))), the folding enthalpy in data set [1] is -116 kJ/mol. Also, the Tm in data set [2] was 45.5 °C.

On to GGCTTTGCGAAAGCAGCC (((..(((....)))))), for which the folding enthalpy in data set [1] was -72.1 kJ/mol. In data set [2], the Tm came to 52.1 °C.

As to GGCTTTGGAAACAAAGCC (((((((....))))))), the folding enthalpy in data set [1] was -143 kJ/mol. Also, the Tm in data set [2] came to 68.3 °C.

For the sequence GGCTTTGGAAACAGAGCC ((((.((....)).)))), the folding enthalpy in data set [1] was -148 kJ/mol. The Tm in data set [2] came out at 50.6 °C.

As to GGGAAAGGAAACTTTCTC (.(((((....))))).), the folding enthalpy in data set [1] is -85.3 kJ/mol. Further, the Tm in data set [2] was found to be 38.4 °C.

Regarding GGGAAAGGAAACTTTTCC ((.((((....)))).)), in data set [1], the folding enthalpy was -113 kJ/mol. Further, in data set [2], the Tm was 40.6 °C.

On to GGGAACGAAAGTTCCCCC ((((((....)))..))), for which the folding enthalpy in data set [1] was -37.9 kJ/mol. In addition, the Tm in data set [2] was determined as 68.4 °C.

Regarding GGGAACGAAAGTTGACCC ((((((....)))..))), the folding enthalpy in data set [1] is -87.2 kJ/mol. In data set [2], the Tm was 37.8 °C.

On to GGGAACGAAAGTTGCCC ((((((....))).))), for which the folding enthalpy in data set [1] was -120 kJ/mol. The Tm in data set [2] amounted to 53 °C.

Consider GGGAACGAAAGTTGGCCC ((((((....)))..))), for which, in data set [1], the folding enthalpy is -61.4 kJ/mol. In addition, the Tm in data set [2] amounted to 32 °C.

With GGGAACGAAAGTTGTCCC ((((((....)))..))), the folding enthalpy in data set [1] is -75.7 kJ/mol. The Tm in data set [2] is 36.4 °C.

As for GGGAACGAAAGTTTACCC ((((((....)))..))), in data set [1], the folding enthalpy is -88.3 kJ/mol. In addition, the Tm in data set [2] stood at 34.1 °C.

For GGGAACGGAAACGTTCTC (.(((((....))))).), the folding enthalpy in data set [1] was -76.3 kJ/mol. The Tm in data set [2] worked out at 52.9 °C.

Turning to GGGAAGACGAAAGTCCCC (((..(((....)))))), the folding enthalpy in data set [1] is -80 kJ/mol. In addition, in data set [2], the Tm was 45.3 °C.
